# Bioassay records as filed in PubChem BioAssay.
# Only some compounds are listed: those with a hit (about 3.5% of all), similar ones and a draw of the others.
# MrgX1 PAM – positive allosteric modulators of MrgX1, primary screen, HEK293 cells, Fluo-4 calcium flux | FDSS; active compounds read high | B-score at 10 µM | 310,000 compounds, 0.63% hits;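 active means plate-corrected calcium response at least 3 library SD above typical, normal starting fluorescence, not activating the receptor alone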;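 further: compound read alongside a low EC10 to EC30 dose of BAM8-22 agonist; peak minus trough fluorescence over baseline measured at the second addition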
# Target sequence (Q96LB2 whole entry, looked up): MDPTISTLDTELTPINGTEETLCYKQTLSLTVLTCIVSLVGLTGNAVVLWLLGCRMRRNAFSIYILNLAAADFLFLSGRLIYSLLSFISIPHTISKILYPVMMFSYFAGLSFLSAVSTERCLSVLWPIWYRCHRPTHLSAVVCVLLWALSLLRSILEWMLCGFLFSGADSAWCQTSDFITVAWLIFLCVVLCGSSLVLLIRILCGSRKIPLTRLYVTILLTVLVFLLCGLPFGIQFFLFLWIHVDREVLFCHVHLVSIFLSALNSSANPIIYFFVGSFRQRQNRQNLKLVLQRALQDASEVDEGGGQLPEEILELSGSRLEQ
# MrgX1 ag – agonists of human MrgX1 receptor, primary screen, HEK293 cells, Fluo-4 calcium flux; AID 588627, 2011; Mas-related G-protein coupled receptor member X1 (Homo sapiens), Q96LB2; B-score at 10 µM; 310,000 compounds, 0.44% hits; Fluo-4 calcium fluorescence, agonist mode; active compounds read high;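 active means calcium response B-score plate-corrected fluorescence ratio at least 3 library SD, with starting fluorescence B-score inside 5 SD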
#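 Material: MrgX1-expressing HEK293 cells; input: 15,000 cells per well; doses: test compound given as first of three sequential additions; schedule: overnight plating before 1 h dye loading; technique: Fluo-4 NW calcium-flux fluorescence, kinetic read; evaluation: baseline-normalised fluorescence change ratio, B-scored; control set: plate-wise positive and negative controls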
# RGS4 inh – RGS4 inhibitors, primary screen, cell-based, HEK293 M3R inducible RGS4, calcium flux | AID 463165, 2010 | 310,000 compounds, 0.45% hits | Fluo-4 calcium flux; active compounds read high; triggered by carbachol at its EC20 | Regulator of G-protein signaling 4 (Homo sapiens), P49798 | B-score at 10 µM;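 active means B-score, a plate-corrected calcium signal, over three deviations above library mean, with baseline fluorescence within five deviations of library mean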;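 further: RGS4 expression induced by doxycycline in cells with stable M3 receptor; B-score is computed from the integrated fluorescence ratio over baseline after carbachol; higher B-score means a larger calcium signal and so more RGS4 inhibition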
# Target sequence (P49798 whole entry, looked up): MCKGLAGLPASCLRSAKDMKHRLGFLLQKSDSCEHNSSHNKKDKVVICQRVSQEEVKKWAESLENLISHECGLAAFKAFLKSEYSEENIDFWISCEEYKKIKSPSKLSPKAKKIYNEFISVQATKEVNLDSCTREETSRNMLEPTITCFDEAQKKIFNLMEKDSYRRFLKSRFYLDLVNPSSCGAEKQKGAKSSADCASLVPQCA
# RGS4 pot – RGS4 potentiators or activators, primary screen, cell-based, HEK293 M3R inducible RGS4, calcium flux | carbachol calcium flux Fluo4; active compounds read low | B-score at 10 µM | 310,000 compounds, 0.92% hits | AID 463111, 2010;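 active means B-score of the integrated calcium signal more than 4 SD below the library mean, with starting fluorescence not abnormally high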;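 further: negative B-score means reduced calcium response which marks RGS4 activation or potentiation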
#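 System: HEK293 FlpIn-TREx cells, stable M3R, doxycycline-inducible RGS4. Timing: overnight RGS4 induction, 30 min dye load 37 °C, 20 min compound RT. Also added: carbachol, ECmax concentration. Measured by: Fluo4 fluorescence kinetic imaging of calcium. Evaluation: integrated calcium ratio converted to B score.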
# MrgX1 antag – antagonists of human MrgX1 receptor, primary screen, HEK293 cells, Fluo-4 calcium flux; AID 588676, 2011; B-score at 10 µM; Mas-related G-protein coupled receptor member X1 (Homo sapiens), Q96LB2; 310,000 compounds, 1.3% hits; BAM8-22 antagonism; active compounds read low;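 active means calcium-response B-score plate-corrected more than 3 library SD below zero, starting fluorescence within 5 deviations, no agonist response on first addition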;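 further: peak minus trough fluorescence over baseline after final BAM8-22 challenge near maximal dose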
# Starred values were filed as active, the others as inactive; i = inactive; / = not tested or not shown.
SMILES,MrgX1 PAM,MrgX1 ag,RGS4 inh,RGS4 pot,MrgX1 antag
COc1ccccc1C1=NNC(=Nc2cccc(S(=O)(=O)N(C)C)c2)SC1,i,i,i,i,-5*
O=S(=O)(c1cccc(-c2nc3n(n2)Cc2ccccc2-3)c1)N1CCCCC1,i,i,i,i,i
COc1cccc(-c2cc3c(-n4cccc4)ncnc3o2)c1,i,i,i,-7.1*,i
CCCNC(=O)OC[C@H]1O[C@H](CCO/N=C(\C)CCN2CCc3nc(-c4ccccc4)c(-c4ccccc4)cc3C2)C=C[C@@H]1Oc1ccc(OC)cc1,i,i,i,-8.1*,i
NS(=O)(=O)c1ccc(NC(=S)NCCc2ccccc2)cc1,i,i,i,i,i
C=C(C)CNC(=S)NNC(=O)c1cc(C)oc1C,i,i,i,i,i
CCn1cc(C2=NOC(C(=O)Nc3cccc(C(C)=O)c3)C2)c(C)n1 (configuration not stated),i,i,i,i,-4.8*
O=C(NCc1cccnc1)c1cc2nc(-c3ccc4c(c3)OCO4)cc(C(F)(F)F)n2n1,i,i,i,i,i
COc1ccccc1NS(=O)(=O)c1cccc(C(=O)NCC(c2ccccc2OC)N2CCCC2)c1 (configuration not stated),i,i,i,i,-5.7*
Cc1cc(Cl)nc(Cl)c1C(=O)NC(=O)NCCC(C)C,i,i,i,i,i
Cc1ccc(O)c(NC(=O)c2noc3c2CCc2ccccc2-3)c1,i,i,i,i,i
O=C(O)COc1ccccc1Cc1ccccc1,i,i,i,i,i
Cc1cccc(-c2noc(Cc3ccccc3)n2)c1,i,i,i,i,-8.2*
CC(=O)Nc1ccc(/C=C/C(=O)c2ccc3c(c2)OCCO3)cc1,i,i,i,i,i
CN(C)CCCNC(=O)/C(=N\O)c1ccccc1,i,i,i,i,i
O=C(CCC(=O)OCC(=O)c1ccc(Cl)cc1Cl)Nc1cccc2cccnc12,i,i,i,i,-8.4*
CN1C(=O)C(O)(CC(=O)c2ccc(F)cc2)c2cc(Br)ccc21 (configuration not stated),i,i,i,i,-5.1*
COc1ccc(N=C(N(C)C)P(=O)(N(C)C)N(C)C)cc1,i,i,i,i,i
Cc1cc(Cl)ccc1Oc1ncnc2oc(-c3ccccc3)cc12,12*,i,i,i,i
CCOc1ccc(-c2cc(C(=O)Nc3ccc4c(c3)OCCO4)c3ccccc3n2)cc1,i,i,i,-7.6*,i
O=C(CCl)c1ccc2c(c1)CCN2C(=O)C1CC1,i,33*,7.1*,i,i
Cc1cccc(CSCc2ccc(C(=O)O)o2)c1,i,i,i,i,i
N#C/C(=C\c1ccccn1)c1nc2ccccc2s1,i,i,i,i,-7.2*
CC(/C=N/n1c(-c2ccco2)n[nH]c1=S)=C\c1ccco1,i,i,i,i,-5.9*
CC(=O)N1N=C(c2cccc(NS(=O)(=O)c3ccc(C)cc3)c2)CC1c1ccco1 (configuration not stated),i,i,i,i,i
SMILES,MrgX1 PAM,MrgX1 ag,RGS4 inh,RGS4 pot,MrgX1 antag
CC12CCC(C(=O)N(CSC(=S)N/N=C\c3ccccc3O)C1=O)C2(C)C (configuration not stated),9.3*,i,i,i,i
O=C(NNC(=S)Nc1ccccc1)c1ccco1,i,i,i,i,i
Cc1cc(C(F)(F)F)n2nc(C)c(-c3ccc(Cl)cc3)c2n1,i,i,i,i,i
CCC(C)[C@H]1CNCCN1CCc1cc(C(F)(F)F)cc(C(F)(F)F)c1 (some centres not stated),i,i,i,i,i
OCCN(CCO)c1ccc2ccccc2c1,i,i,i,i,i
CCOC(=O)c1nc(S(C)(=O)=O)ncc1Cl,i,43*,i,i,i
Cc1cc(C)c(-c2csc(NC(=O)c3cc([N+](=O)[O-])ccc3N3CCOCC3)n2)c(C)c1,i,i,i,-7.9*,i
CC(C)C(c1nnnn1Cc1ccc(F)cc1)N1CCN(Cc2ccc3c(c2)OCO3)CC1 (configuration not stated),i,i,i,-7.2*,i
CN1C(=O)/C(=C/c2ccccc2OCc2cccc(F)c2)N(C)C1=S,i,i,i,-9.9*,i
O=C(Nc1cccc(-c2nc3ccccc3s2)c1)c1cc(-n2cnnc2)ccc1Cl,i,i,i,-8.3*,i
O=C(NCc1ccco1)C1CCCN1C(=O)Nc1ccccc1 (configuration not stated),i,i,i,i,i
CC(=O)Nc1ccc2[nH]c3ccccc3c2c1,i,i,i,i,i
Cc1ccc(-n2c(SCC(=O)NNC(=S)Nc3ccccc3)nc3ccccc3c2=O)cc1,7.4*,i,i,i,i
O=C(Nc1ccccc1C(=O)O)c1cccc(NC(=O)c2ccccc2Cl)c1,i,i,i,-7*,i
O=c1c(Cl)c(O)c2cccc3c4ccccc4n1c23,i,i,i,i,i
Cc1ccc(C#CC[N+]2(CC#Cc3ccc(C)cc3)CCCCC2)cc1,i,i,i,-7.1*,i
CCNC(=S)Nc1ccc(Cl)c([N+](=O)[O-])c1,i,i,i,i,-5.8*
O=C(NCCN1C(=O)S/C(=C\c2cccs2)C1=O)[C@H](Cc1ccccc1)N1C(=O)c2ccccc2C1=O,i,i,i,i,-8.4*
COc1ccc(CN=Cc2[nH]c3ccc(Br)c(Cl)c3c2O)cc1,i,37*,i,i,i
O=C(NC1CCCCCC1)c1cc2c(=O)n3ccccc3nc2s1,i,i,i,i,i
